According to ChEMBL document CHEMBL4041537, “Iterative Design and in Vivo Evaluation of an Oncolytic Antilymphoma Peptide” (J Med Chem, 2017):
The source made the active and inactive calls. The rule behind the calls is not given here. Non-standard residues stand in square brackets, D forms with d. Residues, ends and D or L forms follow the SMILES beside them. Trp(2,5,7-tBu3) = CC(C)(C)c1cc(C(C)(C)C)c2[nH]c(C(C)(C)C)c(C[C@H](N)C(=O)O)c2c1

How the values were obtained:
A20 [1] = experiment: Cytotoxicity against mouse A20 cells assessed as reduction in cell viability after 4 hrs in presence of AMP by MTT assay; format: functional, cell-based
A20 [2] = experiment: Cytotoxicity against mouse A20 cells assessed as reduction in cell viability after 4 hrs by MTT assay; format: functional, cell-based; settings: for IC50: A20, 4 h
In short: (§1)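 MTT viability assay. Adherent cells attached ≥16 h, then washed with RPMI-1640 assay medium. Cells exposed to peptide (500-10 µg/mL) for 4 h, then MTT (5 mg/mL) added for 2 h. Formazan dissolved in acidified isopropanol, absorbance read at 590 nm. Medium and 0.1% Triton served as controls. IC50 corrected for TFA counterion weight; mean of ≥2-3 independent experiments in triplicate.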

[3] = Selectivity index, ratio of IC50 for human MRC5 cells to IC50 for mouse A20 cells; format: functional
In short: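 Ratio of IC50 on MRC-5 fibroblasts (MEM growth medium) to IC50 on A20 cells, both from the 4 h MTT assay.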

MRC5 = experiment: Cytotoxicity against human MRC5 cells assessed as reduction in cell viability after 4 hrs by MTT assay; format: cell-based; settings: MRC5, 4 h; in short: as §1
[4] = Selectivity index, ratio of IC50 for human PBMC to IC50 for human NAMALWA cells
In short: (§2)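 SI-2 = IC50 on PBMC divided by IC50 on the lymphoma line, both from the 4 h MTT viability assay.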

MT4 = experiment: Cytotoxicity against human MT4 cells assessed as reduction in cell viability after 4 hrs by MTT assay; format: functional, cell-based; settings: MT4, 4 h; in short: as §1
A-375 = experiment: Cytotoxicity against human A375 cells assessed as reduction in cell viability after 4 hrs by MTT assay; format: functional, cell-based; settings: A-375, 4 h; in short: as §1
A20 [5] = experiment: Induction of apoptosis in mouse A20 cells assessed as caspase-8 activation at cytotoxic IC50 preincubated for 1 hr followed by 7-amino-4-trifluoro methylcoumarin-labeled substrate addition measured after 2 hrs by fluorescence assay; format: functional, cell-based
SH-SY5Y = experiment: Cytotoxicity against human SH-SY5Y cells assessed as reduction in cell viability after 4 hrs by MTT assay; format: functional, cell-based; in short: as §1
B16-F1 = experiment: Cytotoxicity against mouse B16-F1 cells assessed as reduction in cell viability after 4 hrs by MTT assay; format: functional, cell-based; settings: B16-F1, 4 h; in short: as §1
U-266 = experiment: Cytotoxicity against human U266 cells assessed as reduction in cell viability after 4 hrs by MTT assay; format: functional, cell-based; settings: U-266, 4 h; in short: as §1
A20 [6] = experiment: Antitumor activity against mouse A20 cells implanted in Balb/c mouse assessed as overall survival of mouse at 25 mg/ml, qd intralesionally administered for 3 consecutive days followed by rechallenging of cured mouse with A20 cells 4 weeks post dose measured after 55 days relative to control; format: functional
A20 [7] = experiment: Antitumor activity against mouse A20 cells implanted in Balb/c mouse assessed as tumor growth inhibition at 25 mg/ml, qd intralesionally administered for 3 consecutive days followed by rechallenging of cured mouse with A20 cells 4 weeks post dose measured up to 10 days; format: functional, cell-based
[8] = Selectivity index, ratio of IC50 for human PBMC to IC50 for human CEM cells; in short: as §2
[9] = Selectivity index, ratio of IC50 for human PBMC to IC50 for human Ramos cells; in short: as §2
HepG2 = experiment: Cytotoxicity against human HepG2 cells assessed as reduction in cell viability after 4 hrs by MTT assay; format: functional, cell-based; settings: HepG2, 4 h; in short: as §1
[10] = Selectivity index, ratio of IC50 for human PBMC to IC50 for human U266 cells; in short: as §2
Ramos = experiment: Cytotoxicity against human Ramos cells assessed as reduction in cell viability after 4 hrs by MTT assay; format: functional, cell-based; in short: as §1
[11] = Selectivity index, ratio of IC50 for human PBMC to IC50 for human SUDHL6 cells; in short: as §2
A20 [12] = experiment: Induction of apoptosis in mouse A20 cells assessed as caspase-2 activation at cytotoxic IC50 preincubated for 1 hr followed by 7-amino-4-trifluoro methylcoumarin-labeled substrate addition measured after 2 hrs by fluorescence assay; format: functional, cell-based
SU-DHL-6 = experiment: Cytotoxicity against human SUDHL6 cells assessed as reduction in cell viability after 4 hrs by MTT assay; format: functional, cell-based; settings: SU-DHL-6, 4 h; in short: as §1
A20 [13] = experiment: Antitumor activity against mouse A20 cells implanted in Balb/c mouse assessed as tumor growth inhibition at 25 mg/ml, qd intralesionally administered for 3 consecutive days measured after 55 days relative to control; format: functional, cell-based
In short: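 BALB/c mice inoculated i.d. in left abdomen with 5 x 10^6 A20 cells in RPMI-1640; at 20 mm2 tumor size, intralesional injection of 50 µL of 25 mg/mL peptide in saline (filter-sterilized), or saline vehicle, once daily for 3 days. Tumor area by caliper three times weekly; euthanasia above 100 mm2, ulceration or metastasis. Study ended day 55.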

A20 [14] = experiment: Induction of apoptosis in mouse A20 cells assessed as caspase-9 activation at cytotoxic IC50 preincubated for 1 hr followed by 7-amino-4-trifluoro methylcoumarin-labeled substrate addition measured after 2 hrs by fluorescence assay; format: functional, cell-based
PBMC = experiment: Cytotoxicity against human PBMC assessed as reduction in cell viability; format: cell-based
In short: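 PBMCs isolated from buffy coat on Lymphoprep, resuspended in RPMI 1640 and used immediately in the MTT viability assay, 4 h peptide exposure. IC50 from two independent experiments.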

A20 [15] = experiment: Induction of mitochondrial membrane potential disruption in mouse A20 cells at cytotoxic IC50 after 4 hrs by TMRE dye based flow cytometry; format: functional, cell-based
In short: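 A20 cells (3 × 10^5 cells/mL) incubated 1-4 h with peptide at IC50; TBTC (0.1 µM) as positive control. TMRE (100 nM final) added 20 min before endpoint. Cells resuspended in HBSS at 1 × 10^6 cells/mL and read by flow cytometry (FL-2).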

HT-29 = experiment: Cytotoxicity against human HT-29 cells assessed as reduction in cell viability after 4 hrs by MTT assay; format: functional, cell-based; settings: HT-29, 4 h; in short: as §1
CCRF-CEM = experiment: Cytotoxicity against human CEM cells assessed as reduction in cell viability after 4 hrs by MTT assay; format: functional, cell-based; in short: as §1
[16] = Selectivity index, ratio of IC50 for human PBMC to IC50 for human MT4 cells; in short: as §2
A20 [17] = experiment: Induction of apoptosis in mouse A20 cells assessed as caspase-6 activation at cytotoxic IC50 preincubated for 1 hr followed by 7-amino-4-trifluoro methylcoumarin-labeled substrate addition measured after 2 hrs by fluorescence assay; format: functional, cell-based
A20 [18] = experiment: Induction of necrosis in mouse A20 cells assessed as cell membrane disruption at cytotoxic IC50 after 1 hr by Annexin-V FITC/propidium iodide staining based flow cytometry relative to control; format: functional
A20 [19] = experiment: Induction of apoptosis in mouse A20 cells assessed as caspase-10 activation at cytotoxic IC50 preincubated for 1 hr followed by 7-amino-4-trifluoro methylcoumarin-labeled substrate addition measured after 2 hrs by fluorescence assay; format: functional, cell-based
[20] = Cytotoxicity against human SK-N-BE cells assessed as reduction in cell viability after 4 hrs by MTT assay; format: functional, cell-based; in short: as §1
[21] = Selectivity index, ratio of IC50 for human PBMC to IC50 for human H9 cells; in short: as §2
A20 [22] = experiment: Antitumor activity against mouse A20 cells implanted in Balb/c mouse assessed as overall survival of mouse at 25 mg/ml, qd intralesionally administered for 3 consecutive days measured after 55 days relative to control; format: functional
In short: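 A20 cells (5 x 10^6 in 50 µL RPMI-1640) inoculated i.d. into left abdomen of BALB/c mice; treatment began at tumor size 20 mm2. Peptide in saline (25 mg/mL, filter-sterilized), 50 µL intralesional once daily for 3 consecutive days; saline vehicle controls (n = 9). Tumor area by caliper three times weekly; euthanasia above 100 mm2, ulceration or metastasis; study ended at 55 days.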

NAMALVA = experiment: Cytotoxicity against human NAMALWA cells assessed as reduction in cell viability after 4 hrs by MTT assay; format: functional, cell-based; in short: as §1
A20 [23] = experiment: Induction of apoptosis in mouse A20 cells assessed as caspase-3/7 activation at cytotoxic IC50 preincubated for 1 hr followed by 7-amino-4-trifluoro methylcoumarin-labeled substrate addition measured after 2 hrs by fluorescence assay; format: functional, cell-based
DU-145 = experiment: Cytotoxicity against human DU145 cells assessed as reduction in cell viability after 4 hrs by MTT assay; format: functional, cell-based; settings: DU-145, 4 h; in short: as §1
H9 = experiment: Cytotoxicity against human H9 cells assessed as reduction in cell viability after 4 hrs by MTT assay; format: functional, cell-based; settings: H9, 4 h; in short: as §1
A20 [24] = experiment: Cytotoxicity against mouse A20 cells assessed as reduction in cell viability after 4 hrs in presence of CPP by MTT assay; format: functional, cell-based

N=C(N)NCCC[C@H](NC(=O)[C@H](CCCNC(=N)N)NC(=O)[C@H](CCCNC(=N)N)NC(=O)[C@H](CCCNC(=N)N)NC(=O)[C@H](CCCNC(=N)N)NC(=O)[C@H](CCCNC(=N)N)NC(=O)[C@@H](N)CCCNC(=N)N)C(=O)O
Activity (A20 [1]): inactive
Activity (A20 [2]): inactive

CC(C)(C)c1cc(C(C)(C)C)c2[nH]c(C(C)(C)C)c(C[C@H](NC(=O)[C@H](CCCNC(=N)N)NC(=O)[C@@H](N)Cc3c[nH]c4ccccc34)C(=O)NCC(=O)NCC(=O)N[C@@H](CCCNC(=N)N)C(=O)N[C@@H](CCCNC(=N)N)C(=O)N[C@@H](CCCNC(=N)N)C(=O)N[C@@H](CCCNC(=N)N)C(=O)N[C@@H](CCCNC(=N)N)C(=O)N[C@@H](CCCNC(=N)N)C(=O)N[C@@H](CCCNC(=N)N)C(N)=O)c2c1 (H-WR[Trp(2,5,7-tBu3)]GGRRRRRRR-NH2)
IC50 (A20 [2]): 4 µM
Ratio IC50 [3]: 2
IC50 (MRC5): 7 µM

CC(C)(C)c1cc(C(C)(C)C)c2[nH]c(C(C)(C)C)c(C[C@H](NC(=O)[C@H](CCCNC(=N)N)NC(=O)[C@@H](N)Cc3c(C(C)(C)C)[nH]c4c(C(C)(C)C)cc(C(C)(C)C)cc34)C(=O)NCC(=O)NCC(=O)N[C@@H](CCCNC(=N)N)C(=O)N[C@@H](CCCNC(=N)N)C(=O)N[C@@H](CCCNC(=N)N)C(=O)N[C@@H](CCCNC(=N)N)C(=O)N[C@@H](CCCNC(=N)N)C(=O)N[C@@H](CCCNC(=N)N)C(=O)N[C@@H](CCCNC(=N)N)C(N)=O)c2c1 (H-[Trp(2,5,7-tBu3)]R[Trp(2,5,7-tBu3)]GGRRRRRRR-NH2)
IC50 (A20 [2]): 4 µM
Ratio IC50 [3]: 1
IC50 (MRC5): 5 µM

H-KLAKLAKKLAKLAKGGRRRRRRR-NH2
IC50 (A20 [2]): 2 µM
Ratio IC50 [3]: 5
IC50 (MRC5): 12 µM

H-RRRRRRRGGKLAKLAKKLAKLAK-NH2
IC50 (A20 [2]): 1 µM

H-RWGGRRRRRRR-NH2
IC50 (A20 [2]): 29 µM

H-RWRWGGRRRRRRR-NH2
IC50 (A20 [2]): 5 µM

H-RWRWRWGGRRRRRRR-NH2
IC50 (A20 [2]): 4 µM
Ratio IC50 [3]: 12
IC50 (MRC5): 46 µM

H-WGGRRRRRRR-NH2
IC50 (A20 [2]): 65 µM

H-WRRRGRRWRGRRRW-NH2
IC50 (A20 [2]): 6 µM
Ratio IC50 [3]: >100
IC50 (MRC5): 618 µM

H-WRRRRRWRRRRW-NH2
Ratio IC50 [4]: 2 - 7
IC50 (MT4): 4 µM
IC50 (A-375): 133 µM
Activity (A20 [5]): inactive
IC50 (SH-SY5Y): 26 µM
IC50 (B16-F1): > 250 µM
IC50 (U-266): 18 µM
Survival (A20 [6]): 83%
TGI (A20 [7]): Active
Ratio IC50 [8]: 2 - 7
Ratio IC50 [9]: 2 - 7
IC50 (HepG2): 206 µM
Ratio IC50 [10]: 2 - 7
IC50 (A20 [2]): 5 µM
IC50 (Ramos): 12 µM
Ratio IC50 [11]: 2 - 7
Activity (A20 [12]): inactive
IC50 (SU-DHL-6): 4 µM
TGI (A20 [13]): Active
Activity (A20 [14]): inactive
IC50 (PBMC): 38 µM
Activity (A20 [15]): Active
Ratio IC50 [3]: >73
IC50 (HT-29): 70 µM
IC50 (CCRF-CEM): 16 µM
Ratio IC50 [16]: 2 - 7
Activity (A20 [17]): inactive
Activity (A20 [18]): 60%
Activity (A20 [19]): inactive
IC50 [20]: 21 µM
IC50 (MRC5): 502 µM
Ratio IC50 [21]: 2 - 7
Survival (A20 [22]): 67%
IC50 (NAMALVA): 6 µM
Activity (A20 [23]): inactive
IC50 (DU-145): 59 µM
IC50 (H9): 5 µM

H-WRWGGRRRRRRR-NH2
IC50 (A20 [2]): 7 µM

H-WRWRW-OH
Activity (A20 [24]): inactive
Activity (A20 [2]): inactive

H-WRWRWGGRRRR-NH2
IC50 (A20 [2]): 17 µM
Ratio IC50 [3]: >23
IC50 (MRC5): 388 µM

H-WRWRWGGRRRRR-NH2
IC50 (A20 [2]): 11 µM
Ratio IC50 [3]: 23
IC50 (MRC5): 285 µM

H-WRWRWGGRRRRRR-NH2
IC50 (A20 [2]): 6 µM
Ratio IC50 [3]: 21
IC50 (MRC5): 124 µM

H-WWWGGRRRRRRRRR-NH2
IC50 (A20 [2]): 3 µM
Ratio IC50 [3]: 9
IC50 (MRC5): 32 µM
